Experimental data as given in the EternaBench riboswitch data.

System: MS2 coat protein
Test: apparent Kd, MS2 coat protein; higher = weaker binding; RNA-MaP array
Summary of the method: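 In Tris-HCl pH 7.5 buffer with KCl, MgCl2, BSA, DTT, tRNA and Tween20, with or without input ligand, fluorescently labeled MS2 coat protein at 1.5 nM to 3 μM was incubated at room temperature with designed RNAs. The RNAs had been transcribed on an Illumina sequencing chip from sequenced DNA templates, and incubation ran 0.8–1.5 h at the lowest to 10–20 min at the highest concentrations. Apparent Kd is the median of binding-curve fits for individual clusters. Designs measured on fewer than 10 clusters were excluded.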

[1] = designed as: ON switch for flavin mononucleotide, no ligand
[2] = ligand present: flavin mononucleotide, designed as: ON switch for flavin mononucleotide
[3] = designed as: OFF switch for flavin mononucleotide, no ligand
[4] = ligand present: flavin mononucleotide, designed as: OFF switch for flavin mononucleotide
[5] = designed as: OFF switch for theophylline, no ligand
[6] = ligand present: theophylline, designed as: OFF switch for theophylline
[7] = designed as: ON switch for theophylline, no ligand
[8] = ligand present: theophylline, designed as: ON switch for theophylline

Sequence | apparent Kd [1] | apparent Kd [2] | apparent Kd [3] | apparent Kd [4] | further results
UUGUGUACUCGAGGAUAUAAUGGACUACAUGAGGAUCACCCAUGUAUACGCCCACAGAGCGUCUUUUAGAAGGCGACGCAUCAU | 8.4 nM | 7.85 nM | – | – | –
AAGAACCAGAUAGGAUAUCCGUUUAAAUCACAAGGAGAAGGAUCAAAUACAAAACAUGAGGAUCACCCAUGUGGAAGAUAGCUA | 33.2 nM | 18.7 nM | – | – | –
CUAAGCUCGGACAAGGAUAUUAAUUACUAGACAUGAGGAUCACCCAUGUCAACAGACUGGAGGAUUAAGAAGGUGAUUGAAAACCC | 21.8 nM | 19.4 nM | – | – | –
CUCCUCACCGUGAGGAUAUAGUAUUCCGGUUGUUACUAGAAGGCACAUGAGGAUCACCCAUGUUACGGUUCCCA | – | – | 13.4 nM | 50.6 nM | –
UCUUUAAGCACAGGAUAUUGGUACAUGAGGAUCACCCAUGUGGAUCGUACUACCUCUCCACCGGACAAGAAGGGUGCGCCUACG | 172 nM | 125 nM | – | – | –
GGGAUACAUGAGGAUCACCCAUGUCAGGAUAUCUUUUACCGGCACGACAAUCAUAUGAAGAGAAGGGACUAUAU | – | – | 35 nM | 31.9 nM | –
GGUUCCGCUAAGGUGAAACAUGAGGAUCACCCAUGUCAAUCUGAGGAUAUUUAUCUCGACGAGGCAAAGAAGGCAGACUCGCGG | – | – | 9.53 nM | 14.8 nM | –
UAGUAACAUGAGGAUCACCCAUGUCAGGAUAUGAGGUCUACGGCAUAAGCGAAUCGGGUCAGAAGGGACAUAAC | – | – | 20.4 nM | 16.9 nM | –
GGUUCUUGUUGACGUUUAUACAUGAGGAUCACCCAUGUUGCGCAGGAUAUUUCACAUUGAUAGAGAAAGAAGGGCGAUGUACGU | 10.4 nM | 8.68 nM | – | – | –
CUGACGUAGGAAGAUAUCUGGAACAAGGAUACCAGUAAACCAACAUACCCUUGGCAGCCUAAAACAUGAGGAUCACCCAUGUAAU | – | – | – | – | apparent Kd [5]: 12.4 nM; apparent Kd [6]: 14.6 nM
CACAGGUCAGUAGGAUAUGCUACAUGAGGAUCACCCAUGUGGUGGUAUAUGCGUCUAGGCGCAAAGCAGAAGGACUUCCAGGUG | – | – | 42 nM | 146 nM | –
AUUGUGAUAGCAGGAUAUUGUAUUGGUACAUGAGGAUCACCCAUGUUAAAAUCCUCUUGAUUUAGCAAGAAGGGCUCCAUGGCA | – | – | 21.8 nM | 18.3 nM | –
AACAUGUGAGGAUAUAGUCAAAAUAGCACAAGUAACAUAAACUAGAAGGCACAUGAGGAUCACCCAUGUGAAUA | – | – | 7.9 nM | 10.6 nM | –
AUCAGUGGCUAGGAUAUGUUAGUCAGAUAUACAACAGAAGGAGCGACAUGAGGAUCACCCAUGUUACAGUGGAG | – | – | 13 nM | 22.2 nM | –
AAACCCAAAGUUAGGAUAUGCAUUGCCGGCCCUGUGCAGAAGGAACAUGAGGAUCACCCAUGUACUGGUGUUCG | – | – | 42.7 nM | 103 nM | –
GUAUUACAUGAGGAUCACCCAUGUGCGCCGCGUCAAGGAUAUGUAUCGUACGUGUAGUAAACAGAAGGUGACGGAU | 170 nM | 71.2 nM | – | – | –
AGUUACAAUGUCAGGAUAUUGCUCCCACGACGGAACAAGAAGGGACAUGAGGAUCACCCAUGUUAGUCUUCGUC | – | – | 4.96 nM | 5.98 nM | –
ACAUGAGGAUCACCCAUGUUAAAAGAAGAUAGCAUAUUGGGUAGAAGGUCACAUUUCCAUUAAGUGAAGGAUAUACCAUGAUUC | 12.6 nM | 7.04 nM | – | – | –
UACCGACAUGAGGAUCACCCAUGUACUGCGCUUGGAGGAUAUCGGCUUGAUUUUGCGCGUCGAGAAGGCCAACCUA | 12.2 nM | 10.2 nM | – | – | –
CAUGAGAGAUUGUUUUGUGACUCUAACGAUACCAGAGUAGGACUUCUCCCUUGGCAGCGUGUGACAUGAGGAUCACCCAUGUCCA | – | – | – | – | apparent Kd [5]: 10.6 nM; apparent Kd [6]: 11.7 nM
UUAUACGCGAAAGGAUAUCUGAGAGUGGGAUCGUGGACAUGAGGAUCACCCAUGUGGAGAGAGGGAGAGAAGGUUCGGGUAUUC | – | – | 31.7 nM | 29.5 nM | –
ACAUGAUGCUAGAAGGGCACACAUGAGGAUCACCCAUGUCGAACGAUUCUUCGGGACUAUCGCAUGCAGGAUAUAGCUAAAUCG | 13.2 nM | 8.24 nM | – | – | –
AGAAAGAAUCAGAAGGCAGAGAUGUCUAUCUACUGAGGAUAUGAAUGACAUGAGGAUCACCCAUGUUGUCAGGCCAGGCCCAAC | 7.78 nM | 9.75 nM | – | – | –
UUAAUCGUGCAUGAUACCAGUAUCCGUAGAUACAUGAGGAUCACCCAUGUCUGGUUGGAAUACCCUUGGCAGCAUGGGUUGAGGA | – | – | – | – | apparent Kd [7]: 242 nM; apparent Kd [8]: 249 nM
GAAAAGGACAAAGGAUAUGGGUAGGCAAUCAAUCCAGAAGGUAGACCAGGCAACCUAAACAAACAUGAGGAUCACCCAUGUUAG | 16.6 nM | 14.3 nM | – | – | –
UGGGAGUGAGGAUAUGUAUAUCUCAGGGCCGAGGAGAUGAAACAGAAGGCACAUGAGGAUCACCCAUGUUAUGA | – | – | 25.3 nM | 29.9 nM | –
CUGUUCGUAGGAUAUACUGAAACACGGGACAUUCUGAUUAGACAUGAGGAUCACCCAUGUAGAAGGACGCACGU | – | – | 17.4 nM | 16.9 nM | –
CUACGCAUAGGAUAUGCCUACUGGGACAUGAGGAUCACCCAUGUGUUAUUAUCAGCUCCGGCAGAAGGAUGGUACU | – | – | 29.1 nM | 11.8 nM | –

Sequence | apparent Kd [1] | apparent Kd [2] | apparent Kd [3] | apparent Kd [4] | further results
UCUGGUAUGACGGCCGCCACUAGAUCGUGAGAAGCCUGCAUACAUGAGGAUCACCCAUGUCUCACUAGGACCGGGUCAUUCCAAU | – | – | – | – | apparent Kd (designed as: ON switch for tryptophan, no ligand): 66.1 nM; apparent Kd (ligand present: tryptophan, designed as: ON switch for tryptophan): 22.3 nM
CGUUCAGAUCAUGAUAACAUGAGGAUCACCCAUGUGGAAUAAUAGGAUAUGGAGAACAAAAUUAACCAGAAGGAUUAUAACAAA | 70 nM | 44.9 nM | – | – | –
UACAUUCGUCAGGAUAUCCAUCAGCCAGGCCUCGGAGAAGGGACUACAUGAGGAUCACCCAUGUGUAACCUCGU | – | – | 40.4 nM | 88.8 nM | –
ACCUGGUGUAAGAAGGAGCAGAUAUAACGGUCGCUAGGAUAUUACCCUUCAAAAUGGGAUCUCACAUGAGGAUCACCCAUGUUA | – | – | 143 nM | 218 nM | –
ACCUAAUAAGGAUAUACGAAAGAGCCACCUGUAAACAACCGACAUGAGGAUCACCCAUGUAGAAGGUAUUAGGU | – | – | 4.32 nM | 9.47 nM | –
AAAAGUACAGGAUAUACAUGAGGAUCACCCAUGUCAGAAUAUAAUGAUAAGAAACUGAGUAGAAGGGUAACGAG | – | – | 28.6 nM | 20.3 nM | –
UUCCUCAGCAGGGUAACAUGAGGAUCACCCAUGUCGGAGAGCGAGGAUAUCUCGUGAAGCUCAUAAGAGAAGGCGCACAACUAG | – | – | 18.2 nM | 17.2 nM | –
ACCUACGUAGGAUAUACGCAUCGUGGACCGCAUGCCCGUGCACAUGAGGAUCACCCAUGUAGAAGGACGUACGC | – | – | 17.1 nM | 22.6 nM | –
CUGUUACAUGAGGAUCACCCAUGUUUUUGGUUAAGAGGAUAUGGCACAUGGUUAAACGUUCCAGAAGGCUUUGCAC | 11.8 nM | 8.94 nM | – | – | –
CAGGAGCUAGAGAAGGAGGUUACGCCCACGGACCUAGGAUAUCUGUUCUGAGUUACAUGAGGAUCACCCAUGUGUCCGCGGUGG | – | – | 53.9 nM | 33 nM | –
CGUACAAUUAAGAAGGGACAUUGCUAUAGACUGUCAGGAUAUUAUGUACAUGAGGAUCACCCAUGUAGUAGUCAAGGGUCGGAA | – | – | 16.7 nM | 61.7 nM | –
AGUACCGUACGGAAAACAUGAGGAUCACCCAUGUCUAAUUAGAAGGAUAUGCUCUGUAAAUCGACGCAGAAGGUCAGCUAGAAU | 22.5 nM | 19 nM | – | – | –
AGUACGUCAGGAUAUCGCGUACGAAACAUGAGGAUCACCCAUGUGGUGCCGUGGCUCUAUCGAGAAGGGACUUGGC | – | – | 13.3 nM | 12.6 nM | –
AAAGAACAUGAGGAUCACCCAUGUCAGGAUAUACAAAGACGUAGCAAAGCGGACUCAAGAAGAAGGGACAAGGA | – | – | 12.8 nM | 10.1 nM | –
GCCAUAAAAGAGAAGGGCGGCCACCUACGAACCGCAGGAUAUCUUUGCUUUCCUCGGACAUGAGGAUCACCCAUGUGGCCAAUA | – | – | 97.3 nM | 160 nM | –
AGUUUGGGCGCAGGAUAUCUUCACAUGAGGAUCACCCAUGUCCAUAAGAUAUUUAUGUCAUUUGGAGAGAAGGGCGGUUGUAAU | 55.1 nM | 36.1 nM | – | – | –
GGACAACAUGAGGAUCACCCAUGUCCUGAUACCAGUCAGCGCAGUGACCCUUGGCAGCAGACGGAUACGAAAUAACUGAGAGAUA | – | – | – | – | apparent Kd [7]: 40.6 nM; apparent Kd [8]: 42.1 nM
AAGGAAUAUGAGGAUAUUGAUGCGAAACCUACUCAAGAAGGCAUAACAUGAGGAUCACCCAUGUGACCCUUAUA | – | – | 19.4 nM | 34.4 nM | –
UUCGGCCUUUAGAAGGAUUGUAUACAUGAGGAUCACCCAUGUUGGUGAUACAGAUAUAUUCGGCAAUAGGAUAUAAGCAGGUGA | – | – | 826 nM | 598 nM | –
GGACAUUGUCCUAUUCACAUGAGGAUCACCCAUGUCACAACUAGAAGGGAGCGAUAACAAUUUCCUCAGGAUAUAGUUCGCGGC | 28.2 nM | 24.7 nM | – | – | –
GGUUGGUCGCAGGAUACCAGUCCACCCGUGAUACUGCUAAACAUGAGGAUCACCCAUGUCGACCCUUGGCAGCCUGUCCAUGCGU | – | – | – | – | apparent Kd [5]: 16.3 nM; apparent Kd [6]: 124 nM
GAAAUCAGAGGAUAUCAGUCAUGUCACAUGAGGAUCACCCAUGUUUGUGUUUUGGUAGAUUGAGAAGGCUGCGACC | – | – | 16.6 nM | 9.66 nM | –
AUACAGCUAGGAUAUCCGAUAGUAUACAUGAGGAUCACCCAUGUCCUGACGGCCGACCAUGGAGAAGGAGCAGAUA | – | – | 42.2 nM | 31.9 nM | –
CAAUAACAGAAAGGAUAUGGGCUCGAUACAUGAGGAUCACCCAUGUCUCCGUCAACGCUCAGUGCCCAGAAGGUUCCGCAGAAU | 34 nM | 20.2 nM | – | – | –
GUACAGGAAGGAUAUACCAGGUAAGUUAAGUUUUCACAUUGACAUGAGGAUCACCCAUGUAGAAGGUCCCUAUA | – | – | 36.7 nM | 31.7 nM | –
UGCUUAAGACAGAAGGGCGUUCCGGAUGGUACCGCAGGAUAUGUCAACAUGAGGAUCACCCAUGUUACUAGCUAUGUUUCAAUU | 9.97 nM | 6.09 nM | – | – | –
AAUGAUGCGAUCUACAGUCGAGGAUUCGAUACCAGCAACGGGCGUUGCCCUUGGCAGCGAGCUACAUGAGGAUCACCCAUGUUAC | – | – | – | – | apparent Kd [5]: 19.9 nM; apparent Kd [6]: 34.7 nM
